Measured values reported in ChEMBL document CHEMBL3864185, “Identification of N-(2-Phenoxyethyl)imidazo[1,2-a]pyridine-3-carboxamides as New Antituberculosis Agents” (ACS Med Chem Lett, 2016).
Values after ≈ are worked out from the molar mass of the structure shown.

What was measured:
[1] = Cmax in rat at 25 mg/kg, po administered as single dose; format: ADME, organism-based; parameters: dose 25 mg/kg, route oral; conditions: in vivo
Procedure, shortened: (§1)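 Rats given one oral dose of 25 mg/kg; n = 6 animals, values as mean ± SD. Plasma profile gave Cmax, Tmax, AUC from zero to infinity, elimination half-life, mean residence time, apparent clearance (CL/F) and apparent volume of distribution (Vd/F).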

[2] = Half life in rat at 25 mg/kg, po administered as single dose; format: ADME, organism-based; conditions: in vivo; procedure, shortened: as §1
[3] = Apparent volume of distribution in rat at 25 mg/kg, po administered as single dose; format: ADME, organism-based; conditions: in vivo; procedure, shortened: as §1
Pseudomonas aeruginosa = assay: Antibacterial activity against Pseudomonas aeruginosa 12-12 after 18 to 24 hrs by NCCLS M100-S11 based assay; format: functional
[4] = tested on: Staphylococcus epidermidis; assay: Antibacterial activity against methicillin-sensitive Staphylococcus epidermidis 12-1 after 18 to 24 hrs by NCCLS M100-S11 based assay; format: functional
[5] = Mean residence time in rat at 25 mg/kg, po administered as single dose; format: ADME, organism-based; conditions: in vivo; procedure, shortened: as §1
Mus musculus = assay: Acute toxicity in mouse assessed as mortality at 50 to 100 mg/kg, iv administered as single dose measured up to 7 days post dose; format: organism-based; conditions: in vivo, 168 h
Procedure, shortened: (§2)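 Single dose given intravenously to mice (50 and 100 mg/kg) or orally to rats (500 and 1000 mg/kg).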

[6] = Apparent clearance in rat at 25 mg/kg, po administered as single dose; format: ADME, organism-based; conditions: in vivo; procedure, shortened: as §1
Klebsiella pneumoniae = assay: Antibacterial activity against Klebsiella pneumoniae 12-1 after 18 to 24 hrs by NCCLS M100-S11 based assay; format: functional
[7] = AUC (0 to infinity) in rat at 25 mg/kg, po administered as single dose; format: ADME, organism-based; parameters: dose 25 mg/kg, route oral, time infinity; conditions: in vivo; procedure, shortened: as §1
Staphylococcus aureus [8] = assay: Antibacterial activity against methicillin-sensitive Staphylococcus aureus 12-1 after 18 to 24 hrs by NCCLS M100-S11 based assay; format: functional
[9] = tested on: Mycobacterium tuberculosis; assay: Antimycobacterial activity against drug-sensitive Mycobacterium tuberculosis H37Rv ATCC 27294 after 7 days by microplate alamar blue assay; format: functional; conditions: H37Rv ATCC 27294, 168 h
Procedure, shortened: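 Microplate Alamar Blue Assay against M. tuberculosis H37Rv ATCC 27294, read by fluorescence. MIC was the lowest concentration that reduced fluorescence by >90% relative to the mean of replicate bacterium-only controls.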

Rattus norvegicus [10] = assay: Acute toxicity in rat assessed as mortality at 500 mg/kg, po administered as single dose measured up to 7 days post dose; format: organism-based; conditions: in vivo, 168 h; procedure, shortened: as §2
Streptococcus pneumoniae = assay: Antibacterial activity against Streptococcus pneumoniae ATCC 49619 after 18 to 24 hrs by NCCLS M100-S11 based assay; format: functional
Staphylococcus aureus [11] = assay: Antibacterial activity against methicillin-resistant Staphylococcus aureus 12-2 after 18 to 24 hrs by NCCLS M100-S11 based assay; format: functional
Procedure, shortened: (§3)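 Broth MIC set up per NCCLS M100-S11. Plates were incubated at 35 °C for 18–24 h. MIC was the lowest concentration that inhibited visible bacterial growth, i.e. complete growth inhibition.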

[12] = tested on: Staphylococcus epidermidis; assay: Antibacterial activity against methicillin-resistant Staphylococcus epidermidis 12-6 after 18 to 24 hrs by NCCLS M100-S11 based assay; format: functional; procedure, shortened: as §3
[13] = Tmax in rat at 25 mg/kg, po administered as single dose; format: ADME, organism-based; conditions: in vivo; procedure, shortened: as §1
Staphylococcus aureus [14] = assay: Antibacterial activity against Staphylococcus aureus ATCC 25923 after 18 to 24 hrs by NCCLS M100-S11 based assay; format: functional
Escherichia coli = assay: Antibacterial activity against Escherichia coli ATCC 25922 after 18 to 24 hrs by NCCLS M100-S11 based assay; format: functional
Rattus norvegicus [15] = assay: Acute toxicity in rat assessed as mortality at 1000 mg/kg, po administered as single dose measured up to 7 days post dose; format: organism-based; conditions: in vivo, 168 h; procedure, shortened: as §2

Cc1ccc2nc(C)c(C(=O)NCCOc3ccccc3)n2c1
Cmax [1]: 655 ng/mL | half-life [2]: 25.8 min | Vd/F [3]: 33.8 L/kg | MIC (Pseudomonas aeruginosa): > 32 µg/mL | MIC [4]: > 32 µg/mL | MRT [5]: 36.6 min | Activity (Mus musculus): Non-Toxic | CL/F [6]: 919 mL/min/kg | MIC (Klebsiella pneumoniae): > 32 µg/mL | AUC(0-inf) [7]: 453 ng·h/mL | MIC (Staphylococcus aureus [8]): > 32 µg/mL | MIC90 [9]: 0.054 µg/mL (≈ 0.175 µM) | Activity (Rattus norvegicus [10]): Non-Toxic | MIC (Streptococcus pneumoniae): > 32 µg/mL | MIC (Staphylococcus aureus [11]): > 32 µg/mL | MIC [12]: > 32 µg/mL | Tmax [13]: 19.8 min | MIC (Staphylococcus aureus [14]): > 32 µg/mL | MIC (Escherichia coli): > 32 µg/mL

Cc1ccn2c(C(=O)NCCOc3ccccc3)c(C)nc2c1
MIC90 [9]: 0.935 µg/mL (≈ 3.02 µM)

Cc1ccc2nc(C)c(C(=O)NCCOc3ccc(F)cc3)n2c1
MIC90 [9]: 0.146 µg/mL (≈ 0.446 µM)

Cc1ccc(OCCNC(=O)c2c(C)nc3cc(C)ccn23)cc1
MIC90 [9]: 0.673 µg/mL (≈ 2.08 µM)

Cc1cccc(OCCNC(=O)c2c(C)nc3cc(C)ccn23)c1
MIC90 [9]: 0.329 µg/mL (≈ 1.02 µM)

Cc1ccc2nc(C)c(C(=O)NCCOc3ccc(Br)cc3)n2c1
Cmax [1]: 225 ng/mL | half-life [2]: 90 min | Vd/F [3]: 186 L/kg | MIC (Pseudomonas aeruginosa): > 32 µg/mL | MIC [4]: > 32 µg/mL | MRT [5]: 96 min | Activity (Mus musculus): Non-Toxic | CL/F [6]: 1440 mL/min/kg | Activity (Rattus norvegicus [15]): Non-Toxic | MIC (Klebsiella pneumoniae): > 32 µg/mL | AUC(0-inf) [7]: 288 ng·h/mL | MIC (Staphylococcus aureus [8]): > 32 µg/mL | MIC90 [9]: 0.027 µg/mL (≈ 0.0695 µM) | Activity (Rattus norvegicus [10]): Non-Toxic | MIC (Streptococcus pneumoniae): > 32 µg/mL | MIC (Staphylococcus aureus [11]): > 32 µg/mL | MIC [12]: > 32 µg/mL | Tmax [13]: 30 min | MIC (Staphylococcus aureus [14]): > 32 µg/mL | MIC (Escherichia coli): > 32 µg/mL

Cc1ccc2nc(C)c(C(=O)NCCNc3ccc(Br)cc3)n2c1
MIC90 [9]: 0.25 µg/mL (≈ 0.646 µM)

Cc1ccc2nc(C)c(C(=O)NCCOc3ccc(-c4ccccc4)cc3)n2c1
MIC90 [9]: 0.39 µg/mL (≈ 1.01 µM)

Cc1ccn2c(C(=O)NCCOc3ccc(Br)cc3)c(C)nc2c1
MIC90 [9]: 0.463 µg/mL (≈ 1.19 µM)

NNC(=O)c1ccncc1 [ISONIAZID]
MIC90 [9]: 0.049 µg/mL (≈ 0.357 µM)

Cc1ccc2nc(C)c(C(=O)NCCOc3ccc([N+](=O)[O-])cc3)n2c1
MIC90 [9]: 0.245 µg/mL (≈ 0.691 µM)

Cc1ccc2nc(C)c(C(=O)NCCOc3ccccc3[N+](=O)[O-])n2c1
MIC90 [9]: 0.303 µg/mL (≈ 0.855 µM)

Cc1ccc(OCCNC(=O)c2c(C)nc3ccc(C)cn23)cc1
MIC90 [9]: 0.204 µg/mL (≈ 0.631 µM)

CO[C@H]1/C=C/O[C@@]2(C)Oc3c(C)c(O)c4c(O)c(c(/C=N/N5CCN(C)CC5)c(O)c4c3C2=O)NC(=O)/C(C)=C\C=C\[C@H](C)[C@H](O)[C@@H](C)[C@@H](O)[C@@H](C)[C@H](OC(C)=O)[C@@H]1C [RIFAMPIN]
MIC90 [9]: 0.05 µg/mL (≈ 0.0608 µM)

Cc1ccc2nc(C)c(C(=O)NCCOc3ccc(Cl)cc3)n2c1
MIC (Pseudomonas aeruginosa): > 32 µg/mL | MIC [4]: > 32 µg/mL | MIC (Klebsiella pneumoniae): > 32 µg/mL | MIC (Staphylococcus aureus [8]): > 32 µg/mL | MIC90 [9]: 0.03 µg/mL (≈ 0.0873 µM) | MIC (Streptococcus pneumoniae): > 32 µg/mL | MIC (Staphylococcus aureus [11]): > 32 µg/mL | MIC [12]: > 32 µg/mL | MIC (Staphylococcus aureus [14]): > 32 µg/mL | MIC (Escherichia coli): > 32 µg/mL

COc1ccc(OCCNC(=O)c2c(C)nc3ccc(C)cn23)cc1
MIC (Pseudomonas aeruginosa): > 32 µg/mL | MIC [4]: > 32 µg/mL | MIC (Klebsiella pneumoniae): > 32 µg/mL | MIC (Staphylococcus aureus [8]): > 32 µg/mL | MIC90 [9]: 0.031 µg/mL (≈ 0.0913 µM) | MIC (Streptococcus pneumoniae): > 32 µg/mL | MIC (Staphylococcus aureus [11]): > 32 µg/mL | MIC [12]: > 32 µg/mL | MIC (Staphylococcus aureus [14]): > 32 µg/mL | MIC (Escherichia coli): > 32 µg/mL

COc1cccc(OCCNC(=O)c2c(C)nc3cc(C)ccn23)c1
MIC90 [9]: 0.254 µg/mL (≈ 0.748 µM)

COc1ccccc1OCCNC(=O)c1c(C)nc2ccc(C)cn12
MIC90 [9]: 0.401 µg/mL (≈ 1.18 µM)

Cc1cccc(OCCNC(=O)c2c(C)nc3ccc(C)cn23)c1
MIC (Pseudomonas aeruginosa): > 32 µg/mL | MIC [4]: > 32 µg/mL | MIC (Klebsiella pneumoniae): > 32 µg/mL | MIC (Staphylococcus aureus [8]): > 32 µg/mL | MIC90 [9]: 0.029 µg/mL (≈ 0.0897 µM) | MIC (Streptococcus pneumoniae): > 32 µg/mL | MIC (Staphylococcus aureus [11]): > 32 µg/mL | MIC [12]: > 32 µg/mL | MIC (Staphylococcus aureus [14]): > 32 µg/mL | MIC (Escherichia coli): > 32 µg/mL

Cc1ccn2c(C(=O)NCCOc3ccccc3[N+](=O)[O-])c(C)nc2c1
MIC90 [9]: 0.5 µg/mL (≈ 1.41 µM)

Cc1ccc2nc(C)c(C(=O)NCCOc3ccccc3C)n2c1
MIC (Pseudomonas aeruginosa): > 32 µg/mL | MIC [4]: > 32 µg/mL | MIC (Klebsiella pneumoniae): > 32 µg/mL | MIC (Staphylococcus aureus [8]): > 32 µg/mL | MIC90 [9]: 0.038 µg/mL (≈ 0.118 µM) | MIC (Streptococcus pneumoniae): > 32 µg/mL | MIC (Staphylococcus aureus [11]): > 32 µg/mL | MIC [12]: > 32 µg/mL | MIC (Staphylococcus aureus [14]): > 32 µg/mL | MIC (Escherichia coli): > 32 µg/mL

Cc1ccn2c(C(=O)NCCOc3ccccc3C)c(C)nc2c1
MIC90 [9]: 0.231 µg/mL (≈ 0.714 µM)

COc1ccc(OCCNC(=O)c2c(C)nc3cc(C)ccn23)cc1
MIC90 [9]: 2 µg/mL (≈ 5.89 µM)

Cc1ccn2c(C(=O)NCCOc3ccc(F)cc3)c(C)nc2c1
MIC90 [9]: 2 µg/mL (≈ 6.11 µM)

Cc1ccn2c(C(=O)NCCOc3cccc([N+](=O)[O-])c3)c(C)nc2c1
MIC90 [9]: 0.5 µg/mL (≈ 1.41 µM)

COc1ccccc1OCCNC(=O)c1c(C)nc2cc(C)ccn12
MIC90 [9]: 2 µg/mL (≈ 5.89 µM)

Cc1ccn2c(C(=O)NCCOc3ccc(-c4ccccc4)cc3)c(C)nc2c1
MIC90 [9]: 0.518 µg/mL (≈ 1.34 µM)

Cc1ccn2c(C(=O)NCCOc3ccc(Cl)cc3)c(C)nc2c1
MIC90 [9]: 2 µg/mL (≈ 5.82 µM)

COc1cccc(OCCNC(=O)c2c(C)nc3ccc(C)cn23)c1
Cmax [1]: 351 ng/mL | half-life [2]: 67.2 min | Vd/F [3]: 188 L/kg | MIC (Pseudomonas aeruginosa): > 32 µg/mL | MIC [4]: > 32 µg/mL | MRT [5]: 42.6 min | Activity (Mus musculus): Non-Toxic | CL/F [6]: 1940 mL/min/kg | MIC (Klebsiella pneumoniae): > 32 µg/mL | AUC(0-inf) [7]: 214 ng·h/mL | MIC (Staphylococcus aureus [8]): > 32 µg/mL | MIC90 [9]: 0.03 µg/mL (≈ 0.0884 µM) | Activity (Rattus norvegicus [10]): Non-Toxic | MIC (Streptococcus pneumoniae): > 32 µg/mL | MIC (Staphylococcus aureus [11]): > 32 µg/mL | MIC [12]: > 32 µg/mL | Tmax [13]: 10.2 min | MIC (Staphylococcus aureus [14]): > 32 µg/mL | MIC (Escherichia coli): > 32 µg/mL

Cc1ccn2c(C(=O)NCCOc3ccc([N+](=O)[O-])cc3)c(C)nc2c1
MIC90 [9]: 4 µg/mL (≈ 11.3 µM)
